From the EternaBench riboswitch data

System: MS2 coat protein
Experiment: apparent Kd, MS2 coat protein; higher = weaker binding; RNA-MaP array; FMN 200 µM where present
In short: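 Stalled E. coli RNA polymerase transcribed each design on Illumina sequencing-chip clusters. The clusters were titrated with SNAP-549-labelled MS2 coat protein, starting at 0.7 or 1.5 nM and doubling up to 3 µM, first without ligand and then with constant ligand, in 100 mM Tris-HCl pH 7.5, 80 mM KCl, 4 mM MgCl2, BSA, DTT, yeast tRNA and Tween-20. Green signal was normalised to red-channel RNA signal and to the control-cluster median Fmax. The apparent Kd is the median of filtered binding-curve fits made for each cluster.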

[1] = designed as: ON switch for flavin mononucleotide, no ligand
[2] = ligand present: flavin mononucleotide, designed as: ON switch for flavin mononucleotide
[3] = designed as: OFF switch for flavin mononucleotide, no ligand
[4] = ligand present: flavin mononucleotide, designed as: OFF switch for flavin mononucleotide

| Sequence | apparent Kd [1] [nM] | apparent Kd [2] [nM] | apparent Kd [3] [nM] | apparent Kd [4] [nM] |
| --- | --- | --- | --- | --- |
| AGAUUUGUACAUGAGGAUCACCCAUGUUAAUAGGUGGUUGUCAGAAGGCAUUAAUAGAGAUUUAAUGAGGAUAUGAAUUAACAA | 903 | 593 | – | – |
| AUCCUGCGAGGAUAUACAUAAUUUUUUUCAUUUUGACUCGAACAUGAGGAUCACCCAUGUAGAAGGUGCUACAC | – | – | 36.7 | 32.5 |
| AUCCUGCGAGGAUAUACAUAGUGACGUCUGUUUGGUCUCAAACAUGAGGAUCACCCAUGUAGAAGGUGCGUCAC | – | – | 66.3 | 66.5 |
| GUAUAUACGUGGUACAUGAGGAUCACCCAUGUGUCUUUACAUGAGGAUAUGGAUUCUAAUUGGAUCCAGAAGGCAUGUAUAUAC | 73.1 | 27 | – | – |
| AAGAGUACAGGAUAUACAUGAGGAUCACCCAUGUGAAAAUUAAGUGGCGUACCACAAAGUAGAAGGGUACUGGA | – | – | 22.4 | 50.8 |
| GGUACUCAAAGAGUACUUGGUCGAACAUGAGGAUCACCCAUGUAGGAUAUACGAAGCAAGAAGUAGUAGAAGGACGUGUGCAGC | – | – | 12.4 | 12.1 |
| AAGUGGUUUAUAUAUAUAGAAAUCAGAAGGCGUGACAUGAGGAUCACCCAUGUGUUCAGUCAUGACGAGGAUAUGACUAAUUGU | – | – | 69.9 | 85.4 |
| ACUAAAGAAGGAUAUACUAACGAACCUCAAACAUAGAUAAGACAUGAGGAUCACCCAUGUAGAAGGUCUAGACU | – | – | 44.2 | 37.4 |
| GGGUGACAUGAGGAUCACCCAUGUCAGGAUAUGAUACUAUGUACUUCGGUACAUAGUAUCAGAAGGGACAUCCC | – | – | 48.4 | 158 |
| UUAGGCUUCUAGAAGGCAGUCCAGCUGGAGGACUGAGGAUAUAGGCACCUAACAUGAGGAUCACCCAUGUUAGUGAUUCCUCAA | – | – | 38.7 | 73 |
| CGCAUGUAAGGAUAUUAGUAGUAGUCAGAAUAGACUAUUACUGAGAAGGUACAUGAGGAUCACCCAUGUAAGCG | – | – | 62.9 | 419 |
| UUCGUGCAGCUUUGCUGUAUGCGUACAUGAGGAUCACCCAUGUAGGAUAUGGUAGGCUUUGCUUACUAGAAGGAUAGUGUGAUC | – | – | 97 | 40.3 |
| CCUCCACAUGAGGAUCACCCAUGUCAGGAUAUCGUGUGCGCGUUUUCGGUCUUUCGUGCGAGAAGGGACGUCUG | – | – | 36.9 | 35 |
| GCCUCGCUGUGAGGAUAUUACGCCUACCGGCAAAAUGCGGUUUCAGGUCCGUAAGAAGGCACAUGAGGAUCACCCAUGUAAGAA | – | – | 26.7 | 213 |
| UUUACAUACAUGAGGAUCACCCAUGUGUUCACCCAUGUAAAUCAGGAUAUAUAUAUAUAGAAUGUAUAGAAGGGAUAAUUUUUU | – | – | 97.5 | 99.7 |
| GGUCGUCACAUAUACAUGAGGAUCACCCAUGUAAAAUAACAUGAGGAUAUGGAUCCUAAUUGGAUCCAGAAGGCAUGGACGACC | 6.29 | 5.53 | – | – |
| GGUACUCAAAGAGUACCAAUACGAACAUGAGGAUCACCCAUGUAGGAUAUGCAAAAGCCGGAGUAGCAGAAGGACAUGUGCCUA | – | – | 12.6 | 46.4 |
| UGGUACUAGGGAGGAUAUGGGAAGAUACAUGAGGAUCACCCAUGUUUAAGAACGCCGAGAGGCAACUAGAAGGCCCUAGUACCU | 340 | 14.8 | – | – |
| UUAUGGCUAGGAUAUGCACGUGCAUGUUCAAGUCAAAGAAGACAUGAGGAUCACCCAUGUAGAAGGAGCGAUAA | – | – | 28.8 | 21.2 |
| GUGUACAGAGGAUAUACAGGAGCUAGGAAACUAGCAACUUCACAUGAGGAUCACCCAUGUAGAAGGCUGUACAC | – | – | 15.3 | 49.7 |
| AAAAAAAAAACAUAGGAUAUCCGGGCCGGGACAUGAGGAUCACCCAUGUCAAAAAAAAUUGGCCCGGAGAAGGAUGAAAAAAAAAA | 15.5 | 14.9 | – | – |
| UUUAAGUGAGGAUAUACGAAUAGUAAGUAAGUAUUACAGACGUAGAAGGCACAUGAGGAUCACCCAUGUAAAUA | – | – | 30.1 | 28.2 |
| GAGAAGAGGGAAGGAUAUACAUGAGGAUCACCCAUGUAGAUAGGUUUAAUAGGUUGUUGUAGUUUGUAGAAGGUCCGGUUUGUU | – | – | 17.8 | 16.7 |
| GGUAUUCGAGGAUAUCGCAAACGAGACAUGAGGAUCACCCAUGUCCCUCAUGCUUGUCGGCGAGAAGGCGACAAGC | – | – | 14.8 | 17.7 |
| ACGUGGCUGCCGCAGGAUAUACCCUGUUCCACAUGAGGAUCACCCAUGUUUACGAACUAUGAGAGGUAGAAGGGUGGAUGUCAUU | 31.2 | 13.9 | – | – |
| UUUAUGUCAGGAUAUGAUUAGAUCUACUUUUGUAGAUCUAAUCAGAAGGGACAUGAGGAUCACCCAUGUAGUUU | – | – | 126 | 236 |
| GUACGUGGACAGAAGGUGACAUGAGGAUCACCCAUGUUAGUUGAGGUACCAGCGAUCCGCGUGAUUGAGGAUAUGUCUGCGGGC | – | – | 16.1 | 42.4 |
| CGUGAGUCAGGAUAUUAGUAGUGUGUGGAUACAUAUAUUGCUGAGAAGGGACAUGAGGAUCACCCAUGUAUACG | – | – | 32 | 37.1 |

| Sequence | apparent Kd [1] [nM] | apparent Kd [2] [nM] | apparent Kd [3] [nM] | apparent Kd [4] [nM] |
| --- | --- | --- | --- | --- |
| UGAGUGCUGCGAGGAUAUACAUGAGGAUCACCCAUGUAAAUGUGUGAGGCUUUGCCUCACACAAUGUAGAAGGCGCAGUACUCU | – | – | 14.5 | 17.2 |
| CAGCGAUAGCUGAACAAUCUAUCUGAGGAUAUUCAUGAUAAACAUGAGGAUCACCCAUGUAAUUGGGAGAAGGCAGAUAGAUUG | 441 | 19.3 | – | – |
| AACGCAGAAAUCGCAAUACAUGAGGAUCACCCAUGUAGAUCACAGGAUAUGGUCUAGUCAGUGGUCCAGAAGGGUGAUCAGAAC | 66.4 | 38.6 | – | – |
| ACCUUGUCAGGAUAUCCUAUUUUUUGUUUUAUAUUUACUAUGGAGAAGGGACAUGAGGAUCACCCAUGUUGGUC | – | – | 38.8 | 50.2 |
| GGAUGUCAAAGACAUCCAAUACGAACAUGAGGAUCACCCAUGUAGGAUAUGCUACUCAAAGAGUAGCAGAAGGACAUGUGUCUU | – | – | 30.6 | 164 |
| AUGAGGUCAGGAUAUGCAUGGCGGGACUUGCGUCGUGGCGUGCAGAAGGGACAUGAGGAUCACCCAUGUGGAGU | – | – | 152 | 218 |
| UCGUUUAUACAAGGAUAUCAAUUAUAGCUAAAUUUAACAUGAGGAUCACCCAUGUAACUAUGGAGUGAGAAGGUGUAAUGACUU | 401 | 251 | – | – |
| UGUGGGUCCGUUAGGAUAUUUACAGGCAUGCCUGUAAAGAAGGAACAUGAGGAUCACCCAUGUUUGACAAAUUU | – | – | 16.9 | 39.8 |
| GGGCCCGGAGGAUAUACAAUGGGCCCGGGAAAUUGGGCCCUACAUGAGGAUCACCCAUGUAGAAGGUUGGGCCC | – | – | 12.8 | 13.6 |
| AUAAGCUCGUCAGGAUAUGCAACACUGUGUAAGCAGUGUGGUAUGAUCACAUGAGGAUCACCCAUGUAGAAGGGACGAGCUUAU | – | – | 6.53 | 26.9 |
| GUCAGCUCGUGAGGAUAUACAACACUGCUUCGGCAGUGUAUUAAGAUCACAUGAGGAUCACCCAUGUAGAAGGCACGAGAUGAU | – | – | 14.3 | 237 |
| GGUGCACGCACAGGAUAUCCGGCGGAGCUCGUCGGAGAAGGGUGACAUGAGGAUCACCCAUGUACGUGCAGCCAAGUUUGAGAG | 66.9 | 39.3 | – | – |
| GUCAGCUCGUGAGGAUAUACAACACUGCUUCGGCAGUGUAUUAAGAUCACAUGAGGAUCACCCAUGUAGAAGGCAAGAGCUGAU | – | – | 13.2 | 227 |
| GGGUACAUCGGAGGAUAUCAUUUAAAUACAUGAGGAUCACCCAUGUCGAUGGAGACAUCGGAGAUUGAGAAGGCCGAUGUACCG | 7.9 | 5.57 | – | – |
| GCUUGUGAAGGAUAUACUGGCGGCAUGCGCUCGACACGCGCACAUGAGGAUCACCCAUGUAGAAGGUCAAACGU | – | – | 17.2 | 17.7 |
| GGAGCGAGCACAGGAUAUAAGCUAACGGUUAGUUUAGAAGGGUGGGAUCAGACAUGAGGAUCACCCAUGUGUGUUUUUGCUCCA | 128 | 314 | – | – |
| UAAAAGACUAGCAUUCUAAAGAUCACAUGAGGAUCACCCAUGUAGGAUAUGAGCAGAAAAUCUGCUCAGAAGGACAUGCUAGUC | – | – | 5.51 | 6.02 |
| UGUUGUAUUACAGGAUAUCUAUAAUUUUUAUUUAGAGAAGGGUAUUCACAUGAGGAUCACCCAUGUAUAUACGAGGAAGUUGUG | 43.5 | 45.8 | – | – |
| UAAUCUCAGAUAGGAUAUAUAGGAUGAUUUAAGACUGAACAUGAGGAUCACCCAUGUGAUUAUCUGUAGAAGGAUCAAUUACCC | 392 | 351 | – | – |
| AAGGCACCUGAGAAGGGUACAUGAGGAUCACCCAUGUGGCUAUUUGUGCGUCGUUGACCAAGUGUACAGGAUAUUAGGGAACGU | – | – | 98 | 32.4 |
| CCUCAUGGUCGAGGAUAUAUAACGUGGAACGUAAUAGAAGGCGACAUGAGGAUCACCCAUGUAGCGUCCACUGGAGUCGCGCGG | – | – | 119 | 62.2 |
| AGUAUGAUCCAGAAGGACAUAUGACCAAGACGAAACAUGAGGAUCACCCAUGUAGGAUAUGGAUCAUACAGGAUCGUGAGAUCA | – | – | 6.14 | 12 |
| GGAGCUCCUGACAUGAGGAUCACCCAUGUUCACUUAUUAAAUCAGGAUAUCGUCGCGAAACGCGACGAGAAGGGAUAUGCUCCU | 7.55 | 7.05 | – | – |
| UCAGGCUUCGAGAAGGACAUGAGGAUCACCCAUGUUAAUAUGUAGCAGCCGUGAGGCUGCAUCAUGUAGGAUAUCGGAGUCUGC | – | – | 7.02 | 18.7 |
| UCUCGCUGGCGAGGAUAUCCUGUGCGGUUCCGGCUCGUGUCUGUUACAUGAGGAUCACCCAUGUGGGAGAAGGUGCCUGUGGCU | – | – | 32.7 | 32.6 |
| UUGUUUAGAAAUUAACAUGAGGAUCACCCAUGUAUUGGAUCAGAGGAUAUGCAUGUUUGAUUGUAGCAGAAGGCUGAUUGUUGA | 50.6 | 45.1 | – | – |
| CAGUGCAAUGUAGGAUAUGCUCAGGAUAACUGAGCAGAAGGACAUGAGGAUCACCCAUGUCAAAUGAAAGAUAAUAAAGCACUG | – | – | 14.3 | 17.8 |
